For assay [1], the system named is Mus musculus. The assay can be described thus: Ratio of effective dose of compound producing agonistic activity in presence and absence of naltriben (50 pmol) upon intrathecal administration in mouse tail flick assay in presence of DN-18. The format is functional. Put shortly: (§1)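 Intrathecal tail-flick in CD1 mice. NTB was given i.t. at 50 pmol with a 10 min peak time. Ratio is agonist ED50 with antagonist divided by agonist ED50 alone, taken as significant when its 95% confidence interval is >1.0. For combination dosing, the monovalent pair was coadministered i.t. equimolar.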
A general note: Thermal pain tests record how soon the animal reacts.

Assay [2] has as its target T1, Opioid receptors; delta & kappa (Homo sapiens, UniProt P41145+P41143). The assay can be described thus: Inhibition of [3H]U-69593 binding to delta and kappa opioid receptors expressed in HEK 293 cells. In kind it is cell-based. As to conditions: hek293. Put shortly: (§2)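 Radioligand binding on intact HEK cells with [3H]U69593, using either δ and κ coexpressed in one line or a mixture of HEK cells singly expressing δ or κ. Run alone, with 10 nM NTB, or with 100 nM BNTX.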

Assay [3] addresses T1, Opioid receptors; delta & kappa. The assay can be described thus: Inhibition of [3H]U-69593 binding to delta and kappa opioid receptors coexpressed in HEK 293 cells. The format is cell-based. The conditions noted are these: hek293. Put shortly: as §2
The subject of assay [4] is Mus musculus. The assay can be described thus: Effective dose required for agonistic activity upon intrathecal administration in mouse (n=10) tail flick assay. The format is functional. Put shortly: (§3)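 CD1 mice dosed intrathecally, antinociception by tail-flick. A response counted as positive when latency exceeded control latency plus 3 SD of mean reaction time. ED50 given with 95% confidence limits. For combination dosing, the two monovalent ligands were coadministered i.t. in equimolar ratio.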

Assay [5] has as its system Mus musculus. In words: Ratio of effective dose of compound producing agonistic activity in presence and absence of naltriben (50 pmol) upon intrathecal administration in mouse tail flick assay. In kind it is functional. Put shortly: as §1
The test system of assay [6] is Mus musculus. The assay can be described thus: Ratio of effective dose of compound producing agonistic activity in presence and absence of benzylidenenaltrexone (25 pmol) upon intrathecal administration in mouse tail flick assay. In kind it is functional. Put shortly: (§4)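 Intrathecal tail-flick in CD1 mice. BNTX was given i.t. at 25 pmol with a 10 min peak time. Ratio is agonist ED50 with antagonist divided by agonist ED50 alone, taken as significant when its 95% confidence interval is >1.0. For combination dosing, the monovalent pair was coadministered i.t. equimolar.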

Assay [7] has as its system Mus musculus. The assay can be described thus: Ratio of effective dose of compound producing agonistic activity in presence and absence of norbinaltorphimine (2.5 nmol) upon intrathecal administration in mouse tail flick assay in presence of DN-18.
Assay [8] concerns the target T1, Opioid receptors; delta & kappa. In words: Inhibition of [3H]deltorphin II binding to delta and kappa opioid receptors expressed in HEK 293 cells. In kind it is cell-based. As to conditions: hek293.
Assay [9] has as its system Mus musculus. In words: Ratio of effective dose of compound producing agonistic activity in presence and absence of benzylidenenaltrexone (25 pmol) upon intrathecal administration in mouse tail flick assay in presence of DN-18. In kind it is functional. Put shortly: as §4
Assay [10] has as its system Mus musculus. In words: Ratio of effective dose of compound producing agonistic activity in presence and absence of norbinaltorphimine (2.5 nmol) upon intrathecal administration in mouse tail flick assay.
Assay [11] addresses T1, Opioid receptors; delta & kappa. The assay can be described thus: Inhibition of [3H]deltorphin II binding to delta and kappa opioid receptors coexpressed in HEK 293 cells. The conditions noted are these: hek293. In kind it is cell-based.
For assay [12], the system named is Mus musculus. In words: Effective dose required for agonistic activity upon intrathecal administration in mouse (n=10) tail flick assay in presence of DN-18. In kind it is functional. In short, it runs like this: as §3
For assay [13], the system named is Mus musculus. The assay can be described thus: Ratio of effective dose of compound producing agonistic activity in presence and absence of KDN21 upon intrathecal administration in mouse tail flick assay. In kind it is functional.
The target of assay [14] is T1, Opioid receptors; delta & kappa. In words: Inhibition of [3H]-U-69,593 binding to delta and kappa opioid receptors co-expressed in HEK 293 cells with 100 nM benzylidenenaltrexone. The format is cell-based. As to conditions: hek293. Put shortly: as §2
The target is the same in assay [15]. The assay can be described thus: Inhibition of [3H]U-69593 binding to delta and kappa opioid receptors expressed in HEK 293 cells with 100 nM benzylidenenaltrexone. The format is cell-based. The conditions noted are these: hek293. Put shortly: as §2
Assay [16] deals with Mus musculus. The assay can be described thus: Ratio of effective dose of compound producing agonistic activity in presence and absence of CTOP (5.9 pmol) upon intrathecal administration in mouse tail flick assay. The format is functional.
Assay [17] concerns the target T1, Opioid receptors; delta & kappa. In words: Inhibition of [3H]U-69593 binding to delta and kappa opioid receptors expressed in HEK 293 cells with 10 nM naltriben. The format is cell-based. As to conditions: hek293. Put shortly: as §2
The target is the same in assay [18]. The assay can be described thus: Inhibition of [3H]-U-69,593 binding to delta and kappa opioid receptors co-expressed in HEK 293 cells with 10 nM naltriben. The format is cell-based. The conditions noted are these: hek293. Put shortly: as §2

Where only a bound is given, the exact number is not on record here.

As usually defined, the Ki is a measure of affinity in units of concentration, obtained from inhibition or displacement.

On to `CNC(=O)CNC(=O)CNC(=O)CCC(=O)NCC(=O)NCC(=O)Nc1cccc([C@@H](CN2CCCC2)N(C)C(=O)Cc2ccc(Cl)c(Cl)c2)c1`, for which the “ED50 Ratio” value with Mus musculus [1] is listed as about 1; in the assay on Mus musculus [5], 1.5; in the assay on Mus musculus [6], 1.3; with Mus musculus [7], 44.8; with Mus musculus [9], about 1; in the assay with Mus musculus [10] it was 10.8. Further, the Ki in assay [2] is on record as 23.9 nM; in [3], 36.2 nM; in assay [8], over 1000 nM; in assay [11] it was over 1000 nM. The figures for the ED50 in the assay on Mus musculus [4] and with Mus musculus [12] were 0.11 nmol/mouse and 0.14 nmol/mouse, respectively.
`CNC(=O)CNC(=O)CCC(=O)NCC(=O)Nc1cccc([C@@H](CN2CCCC2)N(C)C(=O)Cc2ccc(Cl)c(Cl)c2)c1`: the Ki is listed as 6.75 nM in assay [2], 41.6 nM in assay [3], over 1000 nM in assay [8] and 281.2 nM in [11]. Also, the ED50 in the assay with Mus musculus [4] amounted to 1.4 nmol/mouse. Further, the “ED50 Ratio” value in the assay with Mus musculus [5] was 1; with Mus musculus [6], 1; with Mus musculus [10], 11.
On to `CNC(=O)CNC(=O)CCC(=O)NCC(=O)Nc1cccc2c3c([nH]c12)[C@@H]1Oc2c(O)ccc4c2[C@@]12CCN(CC1CC1)[C@H](C4)[C@]2(O)C3`, for which the Ki is over 1000 nM in assay [2], over 1000 nM in [3], 0.15 nM in assay [8] and 0.46 nM in assay [11].
Regarding `CNC(=O)CNC(=O)CNC(=O)CCC(=O)NCC(=O)NCC(=O)Nc1cccc2c3c([nH]c12)[C@@H]1Oc2c(O)ccc4c2[C@@]12CCN(CC1CC1)[C@H](C4)[C@]2(O)C3`, the Ki is listed as over 1000 nM in assay [2], over 1000 nM in [3], 1.07 nM in [8] and 0.91 nM in [11].
Take `CN(C(=O)Cc1ccc(Cl)c(Cl)c1)[C@H](CN1CCCC1)c1cccc(NC(=O)CNC(=O)CNC(=O)CCC(=O)NCC(=O)NCC(=O)Nc2cccc3c4c([nH]c23)[C@@H]2Oc3c(O)ccc5c3[C@@]23CCN(CC2CC2)[C@H](C5)[C@]3(O)C4)c1`: the “ED50 Ratio” value in the assay with Mus musculus [13] came to 0.65; with Mus musculus [5], 25.9; in the assay with Mus musculus [6] it was 3; in the assay with Mus musculus [16], 0.8; with Mus musculus [10], 39.3. Besides, the Ki is listed as 0.19 nM in assay [14]; 2.51 nM in [2]; 0.06 nM in assay [3]; 0.52 nM in [8]; 1.14 nM in assay [15]; 1.94 nM in [17]. Further, the Ki is given as 0.008 nM in assay [11] and 2.34 nM in [18]. In addition, the ED50 in the assay with Mus musculus [4] is 0.19 nmol/mouse.
With `CN(C(=O)Cc1ccc(Cl)c(Cl)c1)[C@H](CN1CCCC1)c1cccc(NC(=O)CNC(=O)CNC(=O)CCCCC(=O)NCC(=O)NCC(=O)Nc2cccc3c4c([nH]c23)[C@@H]2Oc3c(O)ccc5c3[C@@]23CCN(CC2CC2)[C@H](C5)[C@]3(O)C4)c1`, the ED50 in the assay with Mus musculus [4] came out at 0.5 nmol/mouse. For the same compound, the results for the “ED50 Ratio” value with Mus musculus [5], in the assay with Mus musculus [6] and in the assay on Mus musculus [10] were 2, 3.4 and 3.4, respectively.
On to `CN(C(=O)Cc1ccc(Cl)c(Cl)c1)[C@H](CN1CCCC1)c1cccc(NC(=O)CNC(=O)CCC(=O)NCC(=O)Nc2cccc3c4c([nH]c23)[C@@H]2Oc3c(O)ccc5c3[C@@]23CCN(CC2CC2)[C@H](C5)[C@]3(O)C4)c1`, for which the Ki was 3.79 nM in assay [14]; 1.9 nM in assay [2]; 1.66 nM in assay [3]; 0.43 nM in [8]; 2.75 nM in [15]; 2.02 nM in assay [17]. In addition, the Ki in assay [11] is reported as 1.23 nM; in assay [18], 4.06 nM. The ED50 in the assay on Mus musculus [4] is reported as 0.44 nmol/mouse. Moreover, the “ED50 Ratio” value came out at 1.1 with Mus musculus [5], 2.1 in the assay with Mus musculus [6] and 33 with Mus musculus [10].

These data come from ChEMBL document CHEMBL1145194, “A bivalent ligand (KDAN-18) containing delta-antagonist and kappa-agonist pharmacophores bridges delta2 and kappa1 opioid receptor phenotypes” (J Med Chem, 2005).
